Data on ten molecules can be found in ChEMBL document CHEMBL1156704, “Angiotensin II--AT1 receptor antagonists: design, synthesis and evaluation of substituted carboxamido benzimidazole derivatives” (Eur J Med Chem, 2008).

Test [1] relates to Rattus norvegicus. As to the kind of experiment: Antihypertensive activity against desoxycortisone-induced hypertension in rat assessed as decrease in mean arterial blood pressure at 5 mg/kg, ip. The format is functional, Artery. The settings on record: route intraperitoneal.
The target in test [2] is T1, Type-1 angiotensin II receptor A (Rattus norvegicus) (UniProt P25095).
T1 sequence (whole entry): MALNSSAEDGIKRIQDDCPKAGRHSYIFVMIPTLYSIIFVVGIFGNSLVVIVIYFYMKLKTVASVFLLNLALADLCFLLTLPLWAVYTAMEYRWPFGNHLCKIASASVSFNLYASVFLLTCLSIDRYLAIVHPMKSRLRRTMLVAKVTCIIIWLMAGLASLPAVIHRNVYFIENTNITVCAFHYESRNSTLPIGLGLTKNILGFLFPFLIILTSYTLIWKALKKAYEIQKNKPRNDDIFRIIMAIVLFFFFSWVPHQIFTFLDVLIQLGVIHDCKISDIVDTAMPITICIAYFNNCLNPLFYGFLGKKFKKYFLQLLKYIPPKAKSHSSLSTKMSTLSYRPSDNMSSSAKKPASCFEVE
Description: (§1) Antagonist activity at AT1 receptor in rat aorta. It is filed as functional, tissue-based.

Test [3] concerns the target T2, Type-1 angiotensin II receptor A (Rattus norvegicus, UniProt P25095).
T2 sequence (P25095 whole entry): T1 sequence (whole entry)
Described as §1. It is filed as functional, tissue-based. The settings on record: read-out: pA2 (converted).

For test [4], the system named is Rattus norvegicus. Description: Antihypertensive activity against desoxycortisone-induced hypertension in rat assessed as decrease in mean arterial blood pressure at 3 mg/kg, ip. It is filed as functional, Artery. The following applies: route intraperitoneal. An outline of the steps:
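Hypertension induced in rats with desoxycortisone acetate 40 mg kg-1 s.c. Mean arterial blood pressure recorded through a carotid artery cannula connected to a pressure transducer. Test agents were given intraperitoneally. The dose-finding series used 0.1–30.0 mg kg-1, and the remaining agents were tested at 1.0, 3.0 and 10.0 mg kg-1.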

As for `CCOc1nc2cccc(C(=O)O)c2n1Cc1ccc(-c2ccccc2-c2nnn[nH]2)cc1`, the Activity in the test on Rattus norvegicus [1] turned out to be 31.8 mmHg. In test [2], this molecule came in with a pA10 of 7.1. Further, the Kb in test [3] is 10 nM.

`CCCCc1nc2cc(NC(=O)CC)ccc2n1Cc1ccc(-c2ccccc2C(=O)O)cc1`: the Activity in the test with Rattus norvegicus [4] worked out at 36.2 mmHg. Moreover, in test [2], the pA10 came out at 4.7. The Kb in test [3] was 20 nM.

In the case of `CCCCc1nc2cc(NC(=O)c3ccccc3Cl)ccc2n1Cc1ccc(-c2ccccc2C(=O)O)cc1`, in the test with Rattus norvegicus [4], the Activity is on record as 20.3 mmHg. In test [2], this molecule showed a pA10 of 5.8. For the same molecule, the Kb in test [3] is 316 nM.

Turning to `CCCCc1nc(Cl)c(CO)n1Cc1ccc(-c2ccccc2-c2nnn[nH]2)cc1` [LOSARTAN], in the test with Rattus norvegicus [1], the Activity is recorded as 29.7 mmHg. Also, in test [2], the pA10 was 6.5.

For the molecule `CCCCc1nc2cc(NC(=O)c3ccc(Cl)cc3)ccc2n1Cc1ccc(-c2ccccc2C(=O)O)cc1`, in the test with Rattus norvegicus [4], the Activity turned out to be 12 mmHg. In test [2], this molecule registered a pA10 of 5.4. Besides, the Kb in test [3] is 631 nM.

For the molecule `CCCCC(=O)Nc1ccc2c(c1)nc(CCCC)n2Cc1ccc(-c2ccccc2C(=O)O)cc1`, the Activity in the test on Rattus norvegicus [4] stood at 21.7 mmHg. The pA10 in test [2] amounted to 3.7. The Kb in test [3] is 398 nM.

As for `CCCCc1nc2cc(NC(=O)c3ccccc3)ccc2n1Cc1ccc(-c2ccccc2C(=O)O)cc1`, the Activity with Rattus norvegicus [4] came out at 19.8 mmHg. In test [2], this molecule came in with a pA10 of 6. The Kb in test [3] is 251 nM.

On to `CCCCc1nc2cc(NC(=O)CCC)ccc2n1Cc1ccc(-c2ccccc2C(=O)O)cc1`, for which the Activity with Rattus norvegicus [4] turned out to be 26.4 mmHg. The same molecule returned a pA10 in test [2] of 4.4. In test [3], the Kb is 79.4 nM.

Consider `CCCCc1nc2cc(N)ccc2n1Cc1ccc(-c2ccccc2C(=O)O)cc1`, for which, in the test with Rattus norvegicus [4], the Activity is 33.3 mmHg. For the same molecule, in test [2], the pA10 was found to be 7. In test [3], the Kb was 15.8 nM.

With `CCCCc1nc2cc(NC(C)=O)ccc2n1Cc1ccc(-c2ccccc2C(=O)O)cc1`, the Activity in the test with Rattus norvegicus [4] is 33.5 mmHg. The same molecule returned a pA10 in test [2] of 5.9. Moreover, the Kb in test [3] was 10 nM.
